Experimental data from ChEMBL document CHEMBL4346672, “Antimicrobial and KPC/AmpC inhibitory activity of functionalized benzosiloxaboroles” (Eur J Med Chem, 2019).
≈ marks a conversion by molar mass, not a printed value. Calls of active or inactive are those of the source. The rule behind the calls is not given here.

Tested on: Pseudomonas aeruginosa
Experiment: Antibacterial activity against Pseudomonas aeruginosa ATCC 27853 measured after 18 hrs by CLSI broth dilution method
Format: functional
Conditions: ATCC 27853, 18 h
Outline: (§1)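 Broth MIC in Mueller-Hinton II broth following CLSI, compounds dissolved in DMSO. Strains subcultured twice on tryptic soy agar before testing. Growth read after 35 °C, 18 h.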

MIC [µg/mL] | SMILES
> 400 | C[Si]1(C)OB(O)c2cc(F)c(CO)c(F)c21

Tested on: Pichia kudriavzevii
Experiment: Antifungal activity against Candida krusei ATCC 6258 assessed as diameter of zone inhibition incubated for 24 hrs by CLSI disc diffusion method
Format: functional
Conditions: not given
Outline: (§2)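 Yeast disc diffusion on Mueller-Hinton agar supplemented with 2% glucose and 0.5 mg/L methylene blue. Compounds in DMSO. Yeasts subcultured on Sabouraud dextrose agar before testing. Zones read after 35 °C, 24 h.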

SMILES | diameter of the inhibition zone (DIZ)
C[Si]1(C)OB(O)c2cc(F)c(CO)c(F)c21 | inactive

Tested on: Enterococcus faecalis
Experiment: Antibacterial activity against Enterococcus faecalis ATCC 29212 assessed as diameter of zone inhibition measured after 18 hrs by CLSI disc diffusion method
Format: functional
Conditions: not given
Outline: (§3)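 Disc diffusion on Mueller-Hinton II agar. Compounds dissolved in DMSO. Strains stored at -80 °C and subcultured twice on tryptic soy agar before testing. Inhibition zones read after 35 °C, 18 h.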

SMILES | diameter of the inhibition zone (DIZ)
C[Si]1(C)OB(O)c2cc(F)c(CO)c(F)c21 | inactive

Tested on: Proteus mirabilis
Experiment: Antibacterial activity against Proteus mirabilis ATCC 12453 assessed as diameter of zone inhibition measured after 18 hrs by CLSI disc diffusion method
Format: functional
Conditions: not given
Outline: as §3

SMILES | diameter of the inhibition zone (DIZ)
C[Si]1(C)OB(O)c2cc(F)c(CO)c(F)c21 | inactive

Tested on: Escherichia coli
Experiment: Antibacterial activity against Escherichia coli ATCC 25922 assessed as diameter of zone inhibition measured after 18 hrs by CLSI disc diffusion method
Format: functional
Conditions: not given
Outline: as §3

SMILES | diameter of the inhibition zone (DIZ)
C[Si]1(C)OB(O)c2cc(F)c(CO)c(F)c21 | inactive

Tested on: Staphylococcus epidermidis
Experiment: Antibacterial activity against Staphylococcus epidermidis ATCC 12228 assessed as diameter of zone inhibition measured after 18 hrs by CLSI disc diffusion method
Format: functional
Conditions: not given
Outline: as §3

SMILES | diameter of the inhibition zone (DIZ) [mm]
C[Si]1(C)OB(O)c2cc(F)c(CO)c(F)c21 | 19

Tested on: Enterobacter cloacae
Experiment: Antibacterial activity against Enterobacter cloacae DSM 6234 measured after 18 hrs by CLSI broth dilution method
Format: functional
Conditions: DSM 6234, 18 h
Outline: as §1

MIC [µg/mL] | SMILES
> 400 | C[Si]1(C)OB(O)c2cc(F)c(CO)c(F)c21

Tested on: Bordetella bronchiseptica
Experiment: Antibacterial activity against Bordetella bronchiseptica ATCC 4617 assessed as diameter of zone inhibition measured after 18 hrs by CLSI disc diffusion method
Format: functional
Conditions: not given
Outline: as §3

SMILES | diameter of the inhibition zone (DIZ)
C[Si]1(C)OB(O)c2cc(F)c(CO)c(F)c21 | inactive

Tested on: Stenotrophomonas maltophilia
Experiment: Antibacterial activity against Stenotrophomonas maltophilia ATCC 13637 assessed as fold reduction of MIC in presence of efflux pump inhibitor PAbetaN incubated for 18 hrs by broth microdilution method
Format: functional
Conditions: not given
Outline: (§4)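 MICs determined with and without PAβN at 50 mg/L in Mueller-Hinton broth containing 1 mM MgSO₄. 2-fold serial dilutions per CLSI. Fold change taken from the paired MICs after 35 °C, 18 h.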

SMILES | fold change (FC)
C[Si]1(C)OB(O)c2cc(F)c(CO)c(F)c21 | 16

Tested on: Klebsiella pneumoniae
Experiment: Antibacterial activity against Klebsiella pneumoniae ATCC 13883 measured after 18 hrs by CLSI broth dilution method
Format: functional
Conditions: ATCC 13883, 18 h
Outline: as §1

MIC [µg/mL] | SMILES
> 400 | C[Si]1(C)OB(O)c2cc(F)c(CO)c(F)c21

Tested on: not listed separately
Experiment: Dissociation constant, pKa1 of compound in 0.1 M NaOH by potentiometric analysis
Format: physicochemical
Conditions: not given

pKa | SMILES
5.8 | C[Si]1(C)OB(O)c2cc(F)c(CO)c(F)c21

Tested on: Escherichia coli
Experiment: Antibacterial activity against Escherichia coli ATCC 25922 assessed as fold reduction of MIC in presence of efflux pump inhibitor PAbetaN incubated for 18 hrs by CLSI broth microdilution method
Format: functional
Conditions: not given
Outline: as §4

SMILES | fold change (FC)
C[Si]1(C)OB(O)c2cc(F)c(CO)c(F)c21 | 4

Tested on: Enterococcus faecalis
Experiment: Antibacterial activity against Enterococcus faecalis ATCC 29212 measured after 18 hrs by CLSI broth dilution method
Format: functional
Conditions: ATCC 29212, 18 h
Outline: as §1

MIC [µg/mL] | SMILES
> 400 | C[Si]1(C)OB(O)c2cc(F)c(CO)c(F)c21

Tested on: Klebsiella pneumoniae
Experiment: Antibacterial activity against Klebsiella pneumoniae ATCC 13883 assessed as fold reduction of MIC in presence of efflux pump inhibitor PAbetaN incubated for 18 hrs by broth microdilution method
Format: functional
Conditions: not given
Outline: as §4

SMILES | fold change (FC)
C[Si]1(C)OB(O)c2cc(F)c(CO)c(F)c21 | 2

Tested on: Meyerozyma guilliermondii
Experiment: Antifungal activity against Candida guilliermondii IBA 155 assessed as decrease in fungal cell growth at 0.78 to 12.5 mg/L incubated for 24 hrs by CLSI broth dilution method
Format: functional
Conditions: IBA 155, 24 h
Outline: (§5)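 Yeast broth dilution in RPMI 1640 with 2% glucose, compounds in DMSO. Yeasts pre-grown on Sabouraud dextrose agar. Growth read after 35 °C, 24 h.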

MIC [µg/mL] | SMILES
> 400 | C[Si]1(C)OB(O)c2cc(F)c(CO)c(F)c21

Tested on: Burkholderia cepacia
Experiment: Antibacterial activity against Burkholderia cepacia ATCC 25416 measured after 18 hrs by CLSI broth dilution method
Format: functional
Conditions: ATCC 25416, 18 h
Outline: as §1

MIC [µg/mL] | SMILES
> 400 | C[Si]1(C)OB(O)c2cc(F)c(CO)c(F)c21

Tested on: Acinetobacter baumannii
Experiment: Antibacterial activity against Acinetobacter baumannii ATCC 19606 measured after 18 hrs by CLSI broth dilution method
Format: functional
Conditions: ATCC 19606, 18 h
Outline: as §1

MIC [µg/mL] | SMILES
400 (≈ 1640 µM) | C[Si]1(C)OB(O)c2cc(F)c(CO)c(F)c21

Tested on: Stenotrophomonas maltophilia
Experiment: Antibacterial activity against Stenotrophomonas maltophilia ATCC 13637 measured after 18 hrs by CLSI broth dilution method
Format: functional
Conditions: ATCC 13637, 18 h
Outline: as §1

MIC [µg/mL] | SMILES
200 (≈ 819 µM) | C[Si]1(C)OB(O)c2cc(F)c(CO)c(F)c21

Tested on: Proteus mirabilis
Experiment: Antibacterial activity against Proteus mirabilis ATCC 12453 measured after 18 hrs by CLSI broth dilution method
Format: functional
Conditions: ATCC 12453, 18 h
Outline: as §1

MIC [µg/mL] | SMILES
> 400 | C[Si]1(C)OB(O)c2cc(F)c(CO)c(F)c21

Tested on: Candida parapsilosis
Experiment: Antifungal activity against Candida parapsilosis ATCC 22019 assessed as decrease in fungal cell growth at 0.78 to 12.5 mg/L incubated for 24 hrs by CLSI broth dilution method
Format: functional
Conditions: Lodderomyces parapsilosis, ATCC 22019, 24 h
Outline: as §5

MIC [µg/mL] | SMILES
400 (≈ 1640 µM) | C[Si]1(C)OB(O)c2cc(F)c(CO)c(F)c21

Tested on: Candida parapsilosis
Experiment: Antifungal activity against Candida parapsilosis ATCC 22019 assessed as diameter of zone inhibition incubated for 24 hrs by CLSI disc diffusion method
Format: functional
Conditions: not given
Outline: as §2

SMILES | diameter of the inhibition zone (DIZ)
C[Si]1(C)OB(O)c2cc(F)c(CO)c(F)c21 | inactive

Tested on: Enterococcus faecium
Experiment: Antibacterial activity against Enterococcus faecium ATCC 6057 measured after 18 hrs by CLSI broth dilution method
Format: functional
Conditions: ATCC 6057, 18 h
Outline: as §1

MIC [µg/mL] | SMILES
> 400 | C[Si]1(C)OB(O)c2cc(F)c(CO)c(F)c21

Tested on: Klebsiella pneumoniae
Conditions: ATCC 13883

SMILES | DIZ
C[Si]1(C)OB(O)c2cc(F)c(CO)c(F)c21 | inactive

Tested on: Candida tropicalis
Experiment: Antifungal activity against Candida tropicalis IBA 171 assessed as diameter of zone inhibition incubated for 24 hrs by CLSI disc diffusion method
Format: functional
Conditions: not given
Outline: as §2

SMILES | diameter of the inhibition zone (DIZ)
C[Si]1(C)OB(O)c2cc(F)c(CO)c(F)c21 | inactive

Tested on: Staphylococcus aureus
Experiment: Antibacterial activity against Staphylococcus aureus ATCC 6538P assessed as diameter of zone inhibition measured after 18 hrs by CLSI disc diffusion method
Format: functional
Conditions: not given
Outline: as §3

SMILES | diameter of the inhibition zone (DIZ) [mm]
C[Si]1(C)OB(O)c2cc(F)c(CO)c(F)c21 | 17

Tested on: Meyerozyma guilliermondii
Experiment: Antifungal activity against Candida guilliermondii IBA 155 assessed as diameter of zone inhibition incubated for 24 hrs by CLSI disc diffusion method
Format: functional
Conditions: not given
Outline: as §2

SMILES | diameter of the inhibition zone (DIZ)
C[Si]1(C)OB(O)c2cc(F)c(CO)c(F)c21 | inactive

Tested on: Serratia marcescens
Experiment: Antibacterial activity against Serratia marcescens ATCC 13880 measured after 18 hrs by CLSI broth dilution method
Format: functional
Conditions: ATCC 13880, 18 h
Outline: as §1

MIC [µg/mL] | SMILES
> 400 | C[Si]1(C)OB(O)c2cc(F)c(CO)c(F)c21

Tested on: Bacillus subtilis
Experiment: Antibacterial activity against Bacillus subtilis ATCC 6633 assessed as diameter of zone inhibition measured after 18 hrs by CLSI disc diffusion method
Format: functional
Conditions: not given
Outline: as §3

SMILES | diameter of the inhibition zone (DIZ) [mm]
C[Si]1(C)OB(O)c2cc(F)c(CO)c(F)c21 | 11

Tested on: Staphylococcus aureus
Experiment: Antibacterial activity against Staphylococcus aureus ATCC 6538P measured after 18 hrs by CLSI broth dilution method
Format: functional
Conditions: not given
Outline: as §1

MIC [µg/mL] | SMILES
200 (≈ 819 µM) | C[Si]1(C)OB(O)c2cc(F)c(CO)c(F)c21

Tested on: Candida albicans
Experiment: Antifungal activity against Candida albicans ATCC 90028 assessed as diameter of zone inhibition incubated for 24 hrs by CLSI disc diffusion method
Format: functional
Conditions: not given
Outline: as §2

SMILES | diameter of the inhibition zone (DIZ)
C[Si]1(C)OB(O)c2cc(F)c(CO)c(F)c21 | inactive

Tested on: Acinetobacter baumannii
Experiment: Antibacterial activity against Acinetobacter baumannii ATCC 19606 assessed as diameter of zone inhibition measured after 18 hrs by CLSI disc diffusion method
Format: functional
Conditions: not given
Outline: as §3

SMILES | diameter of the inhibition zone (DIZ)
C[Si]1(C)OB(O)c2cc(F)c(CO)c(F)c21 | inactive

Tested on: Enterococcus faecium
Experiment: Antibacterial activity against Enterococcus faecium ATCC 6057 assessed as diameter of zone inhibition measured after 18 hrs by CLSI disc diffusion method
Format: functional
Conditions: not given
Outline: as §3

SMILES | diameter of the inhibition zone (DIZ)
C[Si]1(C)OB(O)c2cc(F)c(CO)c(F)c21 | inactive

Tested on: Serratia marcescens
Conditions: ATCC 13880

SMILES | DIZ
C[Si]1(C)OB(O)c2cc(F)c(CO)c(F)c21 | inactive

Tested on: Proteus mirabilis
Experiment: Antibacterial activity against Proteus mirabilis ATCC 12453 assessed as fold reduction of MIC in presence of efflux pump inhibitor PAbetaN incubated for 18 hrs by broth microdilution method
Format: functional
Conditions: not given
Outline: as §4

SMILES | fold change (FC)
C[Si]1(C)OB(O)c2cc(F)c(CO)c(F)c21 | 4

Tested on: Burkholderia cepacia
Experiment: Antibacterial activity against Burkholderia cepacia ATCC 25416 assessed as diameter of zone inhibition measured after 18 hrs by CLSI disc diffusion method
Format: functional
Conditions: not given
Outline: as §3

SMILES | diameter of the inhibition zone (DIZ)
C[Si]1(C)OB(O)c2cc(F)c(CO)c(F)c21 | inactive

Tested on: Bordetella bronchiseptica
Experiment: Antibacterial activity against Bordetella bronchiseptica ATCC 4617 measured after 18 hrs by CLSI broth dilution method
Format: functional
Conditions: ATCC 4617, 18 h
Outline: as §1

MIC [µg/mL] | SMILES
> 400 | C[Si]1(C)OB(O)c2cc(F)c(CO)c(F)c21
